Results: ChEMBL document CHEMBL1687891, “Triterpenoid saponins from Symplocos lancifolia” (2011)
≈ marks a conversion by molar mass, not a printed value. Calls of active or inactive are those of the source. The calls are words filed in the database; no cut-off is given here.

Key:
Escherichia coli [1] = test: Antibacterial activity against Escherichia coli ATCC 25922 assessed as inhibition zone after 18 hrs by disk diffusion method; assay type: functional, organism-based
In short: (§1)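 Samples were prepared at 10 mg/mL in water, and 50 µL was applied to 8 mm paper disks. Disks were placed on Mueller-Hinton agar in 9 cm dishes, pre-inoculated with a suspension made from one colony in distilled water. Plates were incubated 18 h at 37 °C, then the inhibition zone was measured.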

Enterococcus faecalis [2] = test: Antibacterial activity against Enterococcus faecalis ATCC 29212 assessed as clear zone after 18 hrs by TLC bioautography; assay type: functional, organism-based
In short: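 After the TLC run, the solvent was evaporated. Plates were overlaid with Mueller-Hinton agar seeded with bacteria in nutrient broth and incubated 18 h at 37 °C in a humidified chamber. They were then sprayed with p-iodonitrotetrazolium bromide (2 mg/mL) and incubated 2 h. Clear zones were scored as antibacterial activity.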

Pseudomonas aeruginosa [3] = test: Antibacterial activity against Pseudomonas aeruginosa ATCC 27853 assessed as inhibition zone after 18 hrs by disk diffusion method; assay type: functional, organism-based; in short: as §1
Enterococcus faecalis [4] = test: Antibacterial activity against Enterococcus faecalis ATCC 29212 assessed as inhibition zone after 18 hrs by disk diffusion method; assay type: functional, organism-based; in short: as §1
Staphylococcus aureus [5] = test: Antibacterial activity against Staphylococcus aureus ATCC 25923 assessed as inhibition zone after 18 hrs by disk diffusion method; assay type: functional, organism-based; in short: as §1
Pseudomonas aeruginosa [6] = test: Antibacterial activity against Pseudomonas aeruginosa as growth inhibition by liquid microdilution assay; assay type: functional
In short: (§2)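 MIC was determined by liquid broth microdilution growth inhibition against standard strains.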

Staphylococcus aureus [7] = test: Antibacterial activity against Staphylococcus aureus assessed as growth inhibition by liquid microdilution assay; assay type: functional; in short: as §2
Enterococcus faecalis [8] = test: Antibacterial activity against Enterococcus faecalis assessed as growth inhibition by liquid microdilution assay; assay type: functional; in short: as §2
Escherichia coli [9] = test: Antibacterial activity against Escherichia coli assessed as growth inhibition by liquid microdilution assay; assay type: functional; in short: as §2

With C[C@@H]1O[C@@H](O[C@H]2C(OC(=O)[C@]34CCC(C)(C)C[C@H]3C3=CC[C@@H]5[C@@]6(C)C[C@@H](O)[C@H](O[C@@H]7O[C@H](CO)[C@@H](O)[C@H](O)[C@H]7O)[C@@](C)(CO)[C@@H]6CC[C@@]5(C)[C@]3(C)CC4)O[C@H](CO)[C@@H](O)[C@@H]2O)[C@H](O)[C@H](O)[C@H]1O (stereo partly drawn) the inhibition (Escherichia coli [1]) was “Active”, the inhibition (Enterococcus faecalis [2]) was “Active” and the inhibition (Pseudomonas aeruginosa [3]) was “Active”. The inhibition (Enterococcus faecalis [4]) was “Active” and the inhibition (Staphylococcus aureus [5]) was “Active”.

C[C@@H]1O[C@@H](O[C@H]2[C@H](OC(=O)[C@]34CCC(C)(C)C[C@H]3C3=CC[C@@H]5[C@@]6(C)C[C@@H](O)[C@H](O[C@@H]7O[C@H](CO)[C@@H](O)[C@H](O)[C@H]7O)C(C)(C)[C@@H]6CC[C@@]5(C)[C@]3(C)CC4)O[C@H](CO)[C@@H](O)[C@@H]2O)[C@H](O)[C@H](O)[C@H]1O was tested, and the inhibition (Escherichia coli [1]) was “Active”, the inhibition (Enterococcus faecalis [2]) was “Active” and the inhibition (Pseudomonas aeruginosa [3]) was “Active”. The inhibition (Enterococcus faecalis [4]) was “Active” and the inhibition (Staphylococcus aureus [5]) was “Active”.

C[C@H]1[C@H](C)CC[C@]2(C(=O)OC3O[C@H](CO)[C@@H](O)[C@H](O)[C@H]3O[C@@H]3O[C@@H](C)[C@H](O)[C@@H](O)[C@H]3O)CC[C@]3(C)C(=CC[C@@H]4[C@@]5(C)C[C@@H](O)[C@H](O[C@@H]6O[C@H](CO)[C@@H](O)[C@H](O)[C@H]6O)[C@@](C)(CO)[C@@H]5CC[C@]43C)[C@H]12 (stereo partly drawn) was tested, and the inhibition (Escherichia coli [1]) was “Active”, the inhibition (Enterococcus faecalis [2]) was “Active” and the inhibition (Pseudomonas aeruginosa [3]) was “Active”. For the same molecule, the inhibition (Enterococcus faecalis [4]) was “Active” and the inhibition (Staphylococcus aureus [5]) was “Active”.

Molecule CC1(C)CC[C@]2(C(=O)O)CC[C@]3(C)C(=CC[C@@H]4[C@@]5(C)C[C@@H](O)[C@H](O)[C@@](C)(CO)[C@@H]5CC[C@]43C)[C@@H]2C1 [ARJUNOLIC ACID] has an MIC (Pseudomonas aeruginosa [6]) of over 128 µg/mL, an MIC (Staphylococcus aureus [7]) of 64 µg/mL and an MIC (Enterococcus faecalis [8]) of 64 µg/mL. It also gave an MIC (Escherichia coli [9]) of over 128 µg/mL.

C[C@H]1[C@H](C)CC[C@]2(C(=O)O)CC[C@]3(C)C(=CC[C@@H]4[C@@]5(C)C[C@@H](O)[C@H](O)[C@@](C)(CO)[C@@H]5CC[C@]43C)[C@H]12 [ASIATIC ACID] was tested, and the MIC (Pseudomonas aeruginosa [6]) was over 128 µg/mL, the MIC (Staphylococcus aureus [7]) was over 128 µg/mL and the MIC (Enterococcus faecalis [8]) was 128 µg/mL. The MIC (Escherichia coli [9]) was over 128 µg/mL.

Work on CC(C)(O/N=C(\C(=O)N[C@@H]1C(=O)N2C(C(=O)[O-])=C(C[n+]3ccccc3)CS[C@H]12)c1csc(N)n1)C(=O)O [CEFTAZIDIME] yielded an MIC (Pseudomonas aeruginosa [6]) of 10 µg/mL (≈ 18.3 µM) and an MIC (Escherichia coli [9]) of 10 µg/mL.

C[C@H]1[C@H](C)CC[C@]2(C(=O)O)CC[C@]3(C)C(=CC[C@@H]4[C@@]5(C)C[C@@H](O)[C@H](O)C(C)(C)[C@@H]5CC[C@]43C)[C@H]12 [COROSOLIC ACID] gave an MIC (Pseudomonas aeruginosa [6]) of over 128 µg/mL, an MIC (Staphylococcus aureus [7]) of 32 µg/mL and an MIC (Enterococcus faecalis [8]) of 32 µg/mL. For the same molecule, the MIC (Escherichia coli [9]) was over 128 µg/mL.

CC1(C)CC[C@]2(C(=O)O)CC[C@]3(C)C(=CC[C@@H]4[C@@]5(C)C[C@@H](O)[C@H](O)C(C)(C)[C@@H]5CC[C@]43C)[C@@H]2C1 [MASLINIC ACID] gave an MIC (Pseudomonas aeruginosa [6]) of over 128 µg/mL, an MIC (Staphylococcus aureus [7]) of 64 µg/mL and an MIC (Enterococcus faecalis [8]) of 16 µg/mL. It also gave an MIC (Escherichia coli [9]) of over 128 µg/mL.

CC1(C)CC[C@]2(C(=O)O)CC[C@]3(C)C(=CC[C@@H]4[C@@]5(C)CC[C@H](O)C(C)(C)[C@@H]5CC[C@]43C)[C@@H]2C1 [OLEANOLIC_ACID] gave an MIC (Pseudomonas aeruginosa [6]) of over 128 µg/mL, an MIC (Staphylococcus aureus [7]) of over 128 µg/mL and an MIC (Enterococcus faecalis [8]) of 16 µg/mL. It also gave an MIC (Escherichia coli [9]) of over 128 µg/mL.

Work on C[C@H]1[C@H](C)CC[C@]2(C(=O)O)CC[C@]3(C)C(=CC[C@@H]4[C@@]5(C)CC[C@H](O)C(C)(C)[C@@H]5CC[C@]43C)[C@H]12 [URSOLIC ACID] yielded an MIC (Pseudomonas aeruginosa [6]) of over 128 µg/mL, an MIC (Staphylococcus aureus [7]) of 128 µg/mL and an MIC (Enterococcus faecalis [8]) of 16 µg/mL. The MIC (Escherichia coli [9]) was over 128 µg/mL.

CN[C@H](CC(C)C)C(=O)N[C@H]1C(=O)N[C@@H](CC(N)=O)C(=O)N[C@H]2C(=O)N[C@H]3C(=O)N[C@H](C(=O)N[C@H](C(=O)O)c4cc(O)cc(O)c4-c4cc3ccc4O)[C@H](O)c3ccc(c(Cl)c3)Oc3cc2cc(c3O[C@@H]2O[C@H](CO)[C@@H](O)[C@H](O)[C@H]2O[C@H]2C[C@](C)(N)[C@H](O)[C@H](C)O2)Oc2ccc(cc2Cl)[C@H]1O [VANCOMYCIN] showed an MIC (Staphylococcus aureus [7]) of 2.5 µg/mL and an MIC (Enterococcus faecalis [8]) of 2.5 µg/mL.
